In ChEMBL document CHEMBL4428079, “Modulation of Backbone Flexibility for Effective Dissociation of Antibacterial and Hemolytic Activity in Cyclic Peptides” (ACS Med Chem Lett, 2016):
In brackets after ≈: the same amount, converted by molar mass. Activity calls are given as the source filed them. The rule behind the calls is not given here. Bridge positions count the residues as written; N and C are the ends. Square brackets hold non-standard residues; d marks the D form. Peptide text beside a SMILES is read from it. Bip = N[C@@H](Cc1ccc(-c2ccccc2)cc1)C(=O)O; 2Nal = N[C@@H](Cc1ccc2ccccc2c1)C(=O)O; Dab = NCC[C@H](N)C(=O)O; AEEA = NCCOCCOCC(=O)O; Aoc = NCCCCCCCC(=O)O; Ahx = NCCCCCC(=O)O; AEA = NCCOCC(=O)O; GABA = NCCCC(=O)O

Key:
[1] = system: Erythrocyte; experiment: Hemolytic activity in human RBC after 1 hr by microplate reader method; assay type: ADME, cell-based
[2] = system: Escherichia coli; experiment: Antimicrobial activity against Escherichia coli ATCC 25922 after 18 hrs by tube microdilution method; assay type: functional; conditions: ATCC 25922, 18 h
[3] = system: Staphylococcus aureus; experiment: Antimicrobial activity against methicillin-resistant Staphylococcus aureus ATCC 33591 after 18 hrs by tube microdilution method; assay type: functional; conditions: ATCC 33591, 18 h
[4] = system: Enterococcus faecium; experiment: Antimicrobial activity against vancomycin-resistant Enterococcus faecium ATCC 700221 after 18 hrs by tube microdilution method; assay type: functional; conditions: ATCC 700221, 18 h
[5] = system: Pseudomonas aeruginosa; experiment: Antimicrobial activity against Pseudomonas aeruginosa ATCC 27853 after 18 hrs by tube microdilution method; assay type: functional; conditions: ATCC 27853, 18 h
[6] = system: Klebsiella pneumoniae; experiment: Antimicrobial activity against multiple drug resistant-Klebsiella pneumoniae ATCC 700603 after 18 hrs by tube microdilution method; assay type: functional; conditions: Klebsiella pneumoniae, 700603, 18 h
[7] = system: Acinetobacter baumannii; experiment: Antimicrobial activity against multiple drug resistant-Acinetobacter baumannii ATCC BAA-1605 after 18 hrs by tube microdilution method; assay type: functional; conditions: ATCC BAA-1605, 18 h
[8] = system: Lipid bilayer; experiment: Binding affinity to DOPE/DOPG large unilamellar vesicles in 3:1 ratio assessed as exciton split measured at 225 nanometer in NaHCO3 buffer
[9] = system: Staphylococcus aureus; experiment: Bactericidal activity against Staphylococcus aureus ATCC 29213 assessed as reduction in bacterial burden at 32 uM after 24 hrs by time kill kinetic study; assay type: functional, organism-based
Outline: (§1)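 Time-course kill assay against S. aureus ATCC 29213 with peptide at 32 μM. Viable cell count was followed over time as colony counts, with a final sampling at 24 h.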

[10] = system: Staphylococcus aureus; experiment: Bactericidal activity against Staphylococcus aureus ATCC 29213 assessed as reduction in bacterial burden at 32 uM measured up to 3.5 hrs by time kill kinetic study; assay type: functional; outline: as §1
[11] = system: Lipid bilayer; experiment: Membrane permeabilization in DOPC/POPG large unilamellar vesicles in 3:1 ratio assessed as sulforhodamine B release at 16 to 64 uM by fluorescence assay
Outline: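 Sulforhodamine B was entrapped at self-quenching concentration in LUVs of DOPC/POPG at 3:1. PE lipids were excluded, and palmitoyl replaced one oleyl chain for vesicle stability. Peptide was added at 16, 32 or 64 μM, and marker release was followed over time as fluorescence recovery on dye release and dilution.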

[12] = system: Staphylococcus aureus; experiment: Bactericidal activity against Staphylococcus aureus ATCC 29213 assessed as reduction in bacterial burden at 32 uM measured up to 30 mins by time kill kinetic study; assay type: functional; outline: as §1

SMILES: NCCCC[C@@H]1NC(=O)[C@H](CCCCN)NC(=O)[C@H](Cc2ccc3ccccc3c2)NC(=O)[C@H](CCCCN)NC(=O)[C@@H](CC(N)=O)NC(=O)[C@H](CCCCN)NC(=O)[C@H](Cc2ccc3ccccc3c2)NC(=O)CCCCCCCCCNC(=O)[C@H](Cc2ccc(-c3ccccc3)cc2)NC1=O
- EC50 [1]: 5 µM
- MIC [2]: 16 µM (≈ 22.6 µg/mL)
- MIC [3]: 16 µM (≈ 22.6 µg/mL)
- MIC [4]: 8 µM (≈ 11.3 µg/mL)
- MIC [5]: > 64 µM
- MIC [6]: > 64 µM
- MIC [7]: 16 µM (≈ 22.6 µg/mL)

SMILES: NCCCC[C@@H]1NC(=O)[C@H](Cc2ccc3ccccc3c2)NC(=O)CCCCCCCCCNC(=O)[C@H](Cc2ccc(-c3ccccc3)cc2)NC(=O)[C@H](CCCCN)NC(=O)[C@H](CCCCN)NC(=O)[C@H](Cc2ccc3ccccc3c2)NC(=O)[C@H](CCCCN)NC(=O)[C@H](CC(N)=O)NC1=O
- Activity [8]: Active

SMILES: NCCCC[C@@H]1NC(=O)[C@H](CCCCN)NC(=O)[C@H](Cc2ccc3ccccc3c2)NC(=O)[C@H](CCCCN)NC(=O)[C@H](CC(N)=O)NC(=O)[C@H](CCCCN)NC(=O)[C@H](Cc2ccc3ccccc3c2)NC(=O)[C@@H](N)CCCCNC(=O)[C@H](Cc2ccc(-c3ccccc3)cc2)NC1=O (H-K[2Nal]KNK[2Nal]KK[Bip]; lactam 1-C)
- Activity [8]: Active
- EC50 [1]: > 300 µM
- MIC [2]: 32 µM (≈ 43.9 µg/mL)
- MIC [3]: 16 µM (≈ 22 µg/mL)
- MIC [4]: 2 µM (≈ 2.75 µg/mL)
- MIC [5]: 16 µM (≈ 22 µg/mL)
- MIC [6]: 64 µM (≈ 87.9 µg/mL)
- MIC [7]: > 64 µM

SMILES: NCCCC[C@@H]1NC(=O)[C@H](CCCCN)NC(=O)[C@H](Cc2ccc3ccccc3c2)NC(=O)[C@H](CCCCN)NC(=O)[C@H](CC(N)=O)NC(=O)[C@H](CCCCN)NC(=O)[C@H](Cc2ccc3ccccc3c2)NC(=O)[C@@H](N)CCNC(=O)[C@H](Cc2ccc(-c3ccccc3)cc2)NC1=O (H-[Dab][2Nal]KNK[2Nal]KK[Bip]; lactam 1-C)
- Activity [8]: Active
- Activity [9]: Active
- EC50 [1]: > 300 µM
- LCK [10]: 3
- MIC [2]: 64 µM (≈ 86.1 µg/mL)
- MIC [3]: 16 µM (≈ 21.5 µg/mL)
- MIC [4]: 2 µM (≈ 2.69 µg/mL)
- MIC [5]: 32 µM (≈ 43 µg/mL)
- MIC [6]: 64 µM (≈ 86.1 µg/mL)
- MIC [7]: > 64 µM

SMILES: NCCCC[C@@H]1NC(=O)[C@H](Cc2ccc3ccccc3c2)NC(=O)COCCOCCNC(=O)[C@H](Cc2ccc(-c3ccccc3)cc2)NC(=O)[C@H](CCCCN)NC(=O)[C@H](CCCCN)NC(=O)[C@H](Cc2ccc3ccccc3c2)NC(=O)[C@H](CCCCN)NC(=O)[C@H](CC(N)=O)NC1=O (cyclo(K[2Nal]KK[Bip][AEEA][2Nal]KN))
- Activity [8]: inactive
- EC50 [1]: > 300 µM
- MIC [2]: 64 µM (≈ 88.9 µg/mL)
- MIC [3]: 16 µM (≈ 22.2 µg/mL)
- MIC [4]: 2 µM (≈ 2.78 µg/mL)
- MIC [5]: 32 µM (≈ 44.5 µg/mL)
- MIC [6]: 64 µM (≈ 88.9 µg/mL)
- MIC [7]: 16 µM (≈ 22.2 µg/mL)
- Activity [11]: Active

SMILES: NCCCC[C@@H]1NC(=O)[C@H](Cc2ccc3ccccc3c2)NC(=O)CNC(=O)[C@H](Cc2ccc(-c3ccccc3)cc2)NC(=O)[C@H](CCCCN)NC(=O)[C@H](CCCCN)NC(=O)[C@H](Cc2ccc3ccccc3c2)NC(=O)[C@H](CCCCN)NC(=O)[C@H](CC(N)=O)NC1=O (cyclo([2Nal]KK[Bip]G[2Nal]KNK))
- Activity [8]: Active
- Activity [9]: Active
- EC50 [1]: 45 µM
- MIC [2]: 32 µM (≈ 41.7 µg/mL)
- MIC [3]: 8 µM (≈ 10.4 µg/mL)
- MIC [4]: 4 µM (≈ 5.21 µg/mL)
- MIC [5]: 32 µM (≈ 41.7 µg/mL)
- MIC [6]: 32 µM (≈ 41.7 µg/mL)
- MIC [7]: 32 µM (≈ 41.7 µg/mL)
- Activity [11]: Active

SMILES: NCCCC[C@@H]1NC(=O)[C@H](Cc2ccc3ccccc3c2)NC(=O)COCCNC(=O)[C@H](Cc2ccc(-c3ccccc3)cc2)NC(=O)[C@H](CCCCN)NC(=O)[C@H](CCCCN)NC(=O)[C@H](Cc2ccc3ccccc3c2)NC(=O)[C@H](CCCCN)NC(=O)[C@H](CC(N)=O)NC1=O (cyclo([2Nal]KK[Bip][AEA][2Nal]KNK))
- Activity [8]: Active
- EC50 [1]: > 300 µM
- MIC [2]: 32 µM (≈ 43.1 µg/mL)
- MIC [3]: 16 µM (≈ 21.5 µg/mL)
- MIC [4]: 4 µM (≈ 5.38 µg/mL)
- MIC [5]: 32 µM (≈ 43.1 µg/mL)
- MIC [6]: 64 µM (≈ 86.1 µg/mL)
- MIC [7]: 32 µM (≈ 43.1 µg/mL)

SMILES: NCCCC[C@@H]1NC(=O)[C@H](Cc2ccc3ccccc3c2)NC(=O)CCCCCNC(=O)[C@H](Cc2ccc(-c3ccccc3)cc2)NC(=O)[C@H](CCCCN)NC(=O)[C@H](CCCCN)NC(=O)[C@H](Cc2ccc3ccccc3c2)NC(=O)[C@H](CCCCN)NC(=O)[C@H](CC(N)=O)NC1=O (cyclo([2Nal]KK[Bip][Ahx][2Nal]KNK))
- Activity [8]: Active
- EC50 [1]: 18 µM
- MIC [2]: 16 µM (≈ 21.7 µg/mL)
- MIC [3]: 8 µM (≈ 10.9 µg/mL)
- MIC [4]: 2 µM (≈ 2.72 µg/mL)
- MIC [5]: 16 µM (≈ 21.7 µg/mL)
- MIC [6]: 8 µM (≈ 10.9 µg/mL)
- MIC [7]: 8 µM (≈ 10.9 µg/mL)

SMILES: NCCCC[C@@H]1NC(=O)[C@H](Cc2ccc3ccccc3c2)NC(=O)CCCCCCCNC(=O)[C@H](Cc2ccc(-c3ccccc3)cc2)NC(=O)[C@H](CCCCN)NC(=O)[C@H](CCCCN)NC(=O)[C@H](Cc2ccc3ccccc3c2)NC(=O)[C@H](CCCCN)NC(=O)[C@H](CC(N)=O)NC1=O (cyclo([2Nal]KK[Bip][Aoc][2Nal]KNK))
- Activity [8]: Active
- EC50 [1]: 12 µM
- MIC [2]: 16 µM (≈ 22.2 µg/mL)
- MIC [3]: 4 µM (≈ 5.54 µg/mL)
- MIC [4]: 2 µM (≈ 2.77 µg/mL)
- MIC [5]: 16 µM (≈ 22.2 µg/mL)
- MIC [6]: 16 µM (≈ 22.2 µg/mL)
- MIC [7]: 16 µM (≈ 22.2 µg/mL)
- Activity [11]: Active

SMILES: NCCCC[C@@H]1NC(=O)[C@H](Cc2ccc3ccccc3c2)NC(=O)CCCNC(=O)[C@H](Cc2ccc(-c3ccccc3)cc2)NC(=O)[C@H](CCCCN)NC(=O)[C@H](CCCCN)NC(=O)[C@H](Cc2ccc3ccccc3c2)NC(=O)[C@H](CCCCN)NC(=O)[C@H](CC(N)=O)NC1=O (cyclo([2Nal]KK[Bip][GABA][2Nal]KNK))
- Activity [8]: Active
- LCK [12]: 3
- Activity [9]: Active
- EC50 [1]: 155 µM
- MIC [2]: 32 µM (≈ 42.5 µg/mL)
- MIC [3]: 16 µM (≈ 21.3 µg/mL)
- MIC [4]: 4 µM (≈ 5.32 µg/mL)
- MIC [5]: 32 µM (≈ 42.5 µg/mL)
- MIC [6]: 32 µM (≈ 42.5 µg/mL)
- MIC [7]: 32 µM (≈ 42.5 µg/mL)
